Measurements published in ChEMBL document CHEMBL2331335, “Synthesis of hemslecin A derivatives: a new class of hepatitis B virus inhibitors” (Bioorg Med Chem Lett, 2013).

How the values were obtained:
[1] = Selectivity index, ratio of CC50 for human HepG2.2.15 cells to IC50 for HBV infected in human HepG2.2.15 cells assessed as inhibition of viral DNA replication; assay type: functional
Procedure, shortened: (§1)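 Selectivity index was calculated as CC50 (HepG 2.2.15 cytotoxicity) divided by IC50 for the given marker (HBV DNA replication, HBeAg or HBsAg), all measured in HepG 2.2.15 cells.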

Hepatitis B virus [2] = assay: Antiviral activity against HBV infected in human HepG2.2.15 cells assessed as inhibition of viral DNA replication; assay type: functional, organism-based; conditions: HepG2 2.2.15
Procedure, shortened: (§2)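 Assayed in HBV-producing HepG 2.2.15 cells, with tenofovir as positive control. HBsAg, HBeAg and HBV DNA replication were each measured, and IC50 was taken as the compound concentration giving 50% inhibition of the given marker.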

Hepatitis B virus [3] = assay: Antiviral activity against HBV infected in human HepG2.2.15 cells assessed as inhibition of viral e antigen production; assay type: functional, organism-based; conditions: HepG2 2.2.15; procedure, shortened: as §2
Hepatitis B virus [4] = assay: Antiviral activity against HBV infected in human HepG2.2.15 cells assessed as inhibition of viral surface antigen production; assay type: functional, organism-based; conditions: HepG2 2.2.15; procedure, shortened: as §2
[5] = Cytotoxicity against human HepG2.2.15 cells; assay type: cell-based, HepG2 2.2.15
Procedure, shortened: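 Cytotoxicity was tested in HepG 2.2.15 cells alongside the anti-HBV assay. CC50 was taken as the compound concentration required to destroy 50% of the cells.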

[6] = Selectivity index, ratio of CC50 for human HepG2.2.15 cells to IC50 for HBV infected in human HepG2.2.15 cells assessed as inhibition of viral e antigen production; assay type: functional; procedure, shortened: as §1

SMILES	Ratio CC50/IC50 [1]	IC50 (Hepatitis B virus [2]) [µM]	IC50 (Hepatitis B virus [3]) [µM]	IC50 (Hepatitis B virus [4]) [µM]	CC50 [5] [µM]	Ratio CC50/IC50 [6]
CC(=O)O[C@H]1C[C@@H]2C(=CC[C@@H]3[C@@]2(C)C(=O)C[C@]2(C)[C@@H]([C@@](C)(O)C(=O)CCC(C)(C)OC(C)=O)[C@H](OC(C)=O)C[C@@]32C)C(C)(C)[C@@H]1OC(C)=O	>46.6	17.3	> 807	> 807	> 807	–
CCC(=O)O[C@H]1C[C@@H]2C(=CC[C@@H]3[C@@]2(C)C(=O)C[C@]2(C)[C@@H]([C@@](C)(O)C(=O)CCC(C)(C)OC(C)=O)[C@H](OC(C)=O)C[C@@]32C)C(C)(C)[C@@H]1OC(=O)CC	>34.2	19	> 650	> 650	> 650	–
CCOCC(=O)O[C@H]1C[C@@H]2C(=CC[C@@H]3[C@@]2(C)C(=O)C[C@]2(C)[C@@H]([C@@](C)(O)C(=O)CCC(C)(C)OC(C)=O)[C@H](OC(=O)COCC)C[C@@]32C)C(C)(C)[C@@H]1OC(=O)COCC	>55.8	10	> 560	> 560	> 560	–
COc1cccc(/C=C/C(=O)O[C@H]2C[C@@H]3C(=CC[C@@H]4[C@@]3(C)C(=O)C[C@]3(C)[C@@H]([C@@](C)(O)C(=O)CCC(C)(C)OC(C)=O)[C@H](OC(=O)/C=C/c5cccc(OC)c5)C[C@@]43C)C(C)(C)[C@@H]2OC(=O)/C=C/c2cccc(OC)c2)c1	>14	51.2	> 719	> 719	> 719	–
CC(=O)OC(C)(C)CCC(=O)[C@](C)(O)[C@H]1[C@H](O)C[C@@]2(C)[C@@H]3C[C@H]4O[C@@]45[C@@H](C[C@H](O)[C@@H](O)C5(C)C)[C@]3(C)C(=O)C[C@]12C	>150.5	11.6	> 1740	> 1740	> 1740	–
CC(=O)O[C@H]1C[C@H]2[C@]3(C)C(=O)C[C@]4(C)[C@@H]([C@@](C)(O)C(=O)CCC(C)(C)OC(C)=O)[C@H](OC(C)=O)C[C@@]4(C)[C@@H]3C[C@H]3O[C@]32C(C)(C)[C@@H]1OC(C)=O	–	> 961	> 961	> 961	> 961	–
CCCC(=O)O[C@H]1C[C@H]2[C@]3(C)C(=O)C[C@]4(C)[C@@H]([C@@](C)(O)C(=O)CCC(C)(C)OC(C)=O)[C@H](OC(=O)CCC)C[C@@]4(C)[C@@H]3C[C@H]3O[C@]32C(C)(C)[C@@H]1OC(=O)CCC	–	> 618	401	> 618	> 618	>2
COCC(=O)O[C@H]1C[C@H]2[C@]3(C)C(=O)C[C@]4(C)[C@@H]([C@@](C)(O)C(=O)CCC(C)(C)OC(C)=O)[C@H](OC(=O)COC)C[C@@]4(C)[C@@H]3C[C@H]3O[C@]32C(C)(C)[C@@H]1OC(=O)COC	–	> 1110	592	> 1110	> 1110	>1.9
CCOCC(=O)O[C@H]1C[C@H]2[C@]3(C)C(=O)C[C@]4(C)[C@@H]([C@@](C)(O)C(=O)CCC(C)(C)OC(C)=O)[C@H](OC(=O)COCC)C[C@@]4(C)[C@@H]3C[C@H]3O[C@]32C(C)(C)[C@@H]1OC(=O)COCC	–	> 633	> 633	> 633	> 633	–
COCC(=O)O[C@H]1C[C@H]2[C@]3(C)C(=O)C[C@]4(C)[C@@H]([C@@](C)(O)C(=O)CCC(C)(C)OC(C)=O)[C@H](OC(=O)COC)C[C@@]4(C)[C@@H]3C[C@@H](O)[C@@]2(OC(=O)c2cccc(Cl)c2)C(C)(C)[C@@H]1OC(=O)COC	–	> 1740	> 1740	> 1740	> 1740	–
CCOCC(=O)O[C@H]1C[C@H]2[C@]3(C)C(=O)C[C@]4(C)[C@@H]([C@@](C)(O)C(=O)CCC(C)(C)OC(C)=O)[C@H](OC(=O)COCC)C[C@@]4(C)[C@@H]3C[C@@H](O)[C@@]2(OC(=O)c2cccc(Cl)c2)C(C)(C)[C@@H]1OC(=O)COCC	–	> 710	> 710	> 710	> 710	–
